Data set [1] concerns U87 human glioblastoma cell line. Kind of data set: PrestoBlue viability test on U87 cells with or without HNE. It counts as cell-based. The settings on record: 48 h. An outline of the steps:
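U87 cells were seeded and cultured for 48 h, then switched to serum-free DMEM. Test compound (0–400 μM) and HNE 0.68 μM were added; where used, eglin C 10 μM was added before HNE. After 1 h, 10% serum was added and incubation continued for 24, 48 or 72 h. PrestoBlue reagent (1/10 volume) was added for 30 min at 37 °C, and fluorescence was read at ex 560/em 590 nm.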

Data set [2] has as its system caspase 3/7 activation in U87 cells. Kind of data set: Caspase-Glo 3/7 assay in U87 cells. It counts as cell-based, human. The conditions noted are these: doxorubicin 2 μM. In short, it runs like this:
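U87 human glioblastoma cells were grown in DMEM with 10% FBS at 37 °C and 5% CO2, then seeded and cultured for 48 h before treatment. Doxorubicin 2 μM served as the apoptosis control, and signals were followed over time up to 48 h. For Caspase-Glo 3/7, plate and reagent were equilibrated to room temperature, then reagent was added to the wells. After 15 min at room temperature, luminescence was read.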

The subject of the next data set is U87 cells. The data set can be described thus: RealTime-Glo Annexin V Apoptosis and Necrosis Assay in U87 cells. Type of data set: cell-based, human. The settings on record: doxorubicin 2 μM. In short, it runs like this: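 U87 cells were kept in DMEM with 10% FBS at 37 °C and 5% CO2, seeded for 48 h, then exposed to doxorubicin 2 μM as the apoptosis control and followed up to 48 h. RealTime-Glo detection reagent was added to the live-cell medium. Annexin V binding was read by luminescence. Necrosis was read as fluorescence of a cell-impermeant DNA dye (ex 485/em 530 nm) after 60 min at 37 °C.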

*1 amine or outer side, *2 acyl side, *3 side chain or, on linkers, in order; H or OH if unused. Where a SMILES comes first, the peptide text is derived from it. The star is where a group is joined. X4 = CC(ON(C(C)(C)C)C(C)(C)C)c1ccc(O*)cc1; Suc = O=C(CCC(=O)[*:2])[*:1]

On to `COc1cccc2c1C(=O)c1c(O)c3c(c(O)c1C2=O)C[C@@](O)(C(=O)CO)C[C@@H]3O[C@H]1C[C@H](N)[C@H](O)[C@H](C)O1` [doxorubicin], for which, in data set [1] (doxorubicin 2 μM), the “U87 population still viable” value is 50%. Besides, in data set [2], the “caspase activity (positive control)” value was “increases between 24 and 48 h”. For the same molecule, the “DNA+ labeling (positive control)” value in the data set on U87 cells is on record as “increases regularly until 48 h”. Moreover, the “annexin V labeling (positive control)” value with U87 cells (timing similar to caspase (24 to 48 h)) is “highly AV+”.
In the case of `CC(NC(=O)CCC(=O)O)C(=O)NC(C)C(=O)N1CCCC1C(=O)NC(C(=O)Oc1ccc(C(C)ON(C(C)(C)C)C(C)(C)C)cc1)C(C)C` (stereo not drawn) [suc-AAPV-phenol-DBNO, Acid 4-((1-((1-(2-((1-(4-(1-((di-tert-butylamino)oxy)ethyl)phenoxy)-3-methyl-1-oxobutan-2-yl)carbamoyl)pyrrolidin-1-yl)-1-oxopropan-2-yl)amino)-1-oxopropan-2-yl)amino)-4-oxobutanoic Acid] (Suc-AAPV-X4; configuration not given here), the “effect on viability in the presence of HNE” value in data set [1] (U87 cells, prodrug 0–400 μM, HNE 0.68 μM) was “does not have any measurable effect”.

B1: eglin C: a potent HNE inhibitor (CIBA-GEIGY) (protein, UniProt P01051 1-70, looked up)
Eglin C: TEFGSELKSFPEVVGKTVDQAREYFTLHYPQYDVYFLPEGSPVTLDLRYNRVRVFYNPGTNVVNHVPHVG
Take B1: in data set [1] (eglin C 10 μM added just before HNE 0.68 μM, four prodrugs), the “rescue of U87 cells from prodrug + HNE cytotoxicity by elastase inhibitor” value is given as “rescues the cells”.
